This is an account of results in PMC3103050 (Genes to cells : devoted to molecular & cellular mechanisms, 2009).

T1: His-REV1(1130–1251) (Homo sapiens, UniProt Q9UBZ9)
T1 sequence (Q9UBZ9 1130-1251): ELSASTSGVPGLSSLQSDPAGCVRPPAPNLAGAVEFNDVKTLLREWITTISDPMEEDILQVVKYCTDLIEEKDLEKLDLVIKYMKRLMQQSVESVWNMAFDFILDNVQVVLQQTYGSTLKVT

T2: His-Polκ(1–615) (human, UniProt Q9UBT6 1-615)
T2 sequence (looked up): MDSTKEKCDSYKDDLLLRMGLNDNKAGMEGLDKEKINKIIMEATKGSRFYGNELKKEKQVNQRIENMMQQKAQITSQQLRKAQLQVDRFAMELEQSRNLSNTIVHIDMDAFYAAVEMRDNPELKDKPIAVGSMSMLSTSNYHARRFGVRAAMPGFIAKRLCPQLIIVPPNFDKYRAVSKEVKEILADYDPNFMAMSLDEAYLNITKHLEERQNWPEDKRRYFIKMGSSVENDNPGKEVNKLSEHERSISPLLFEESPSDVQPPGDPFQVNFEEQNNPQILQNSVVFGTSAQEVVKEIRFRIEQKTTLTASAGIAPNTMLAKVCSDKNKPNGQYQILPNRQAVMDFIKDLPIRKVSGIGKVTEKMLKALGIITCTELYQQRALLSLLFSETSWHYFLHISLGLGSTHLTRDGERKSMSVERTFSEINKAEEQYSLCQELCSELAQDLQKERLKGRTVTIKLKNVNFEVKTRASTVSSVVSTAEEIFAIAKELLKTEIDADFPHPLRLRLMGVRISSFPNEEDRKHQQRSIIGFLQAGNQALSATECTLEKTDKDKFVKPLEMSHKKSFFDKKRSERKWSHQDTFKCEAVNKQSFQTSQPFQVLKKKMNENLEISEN

T3: His-REV1(1130–1251) (human, UniProt Q9UBZ9 1130-1251)
T3 sequence (looked up): T1 sequence (Q9UBZ9 1130-1251)

B1: η694-713FF (peptide)
peptide: CKRPRPEGMQTLESFFKPLTH
B2: κ564-575FF (peptide)
peptide: CKKSFFDKKRSER
B3: κ562-575FF (peptide)
peptide: CSHKKSFFDKKRSER
B4: GST-REV1(826–1251) (domain or fragment, human, UniProt Q9UBZ9 826-1251, looked up)
chain: PTNLNPSTCPSRPSVQSSHFPSGSYSVRDVFQVQKAKKSTEEEHKEVFRAAVDLEISSASRTCTFLPPFPAHLPTSPDTNKAESSGKWNGLHTPVSVQSRLNLSIEVPSPSQLDQSVLEALPPDLREQVEQVCAVQQAESHGDKKKEPVNGCNTGILPQPVGTVLLQIPEPQESNSDAGINLIALPAFSQVDPEVFAALPAELQRELKAAYDQRQRQGENSTHQQSASASVPKNPLLHLKAAVKEKKRNKKKKTIGSPKRIQSPLNNKLLNSPAKTLPGACGSPQKLIDGFLKHEGPPAEKPLEELSASTSGVPGLSSLQSDPAGCVRPPAPNLAGAVEFNDVKTLLREWITTISDPMEEDILQVVKYCTDLIEEKDLEKLDLVIKYMKRLMQQSVESVWNMAFDFILDNVQVVLQQTYGSTLKVT
B5: κ560-575FF (peptide)
peptide: CEMSHKKSFFDKKRSER
B6: η524-539FF (peptide)
peptide: CQSTGTEPFFKQKSLLL
B7: ι539-554FF (peptide)
peptide: CASRGVLSFFSKKQMQD

The target in test [1] is T1, His-REV1(1130–1251). Briefly: Surface plasmon resonance, His-REV1. Format: binding. The following applies: SPR, BIACORE 2000, CM5 chip; His-REV1(1130–1251) 1.1 µM in Fig. 2A. The gist of the method: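 SPR on BIACORE 2000. Synthetic peptides carrying an added N-terminal Cys were thiol-coupled to CM5 dextran. His-REV1(1130–1251) was cut from a GST-His fusion with Factor Xa, purified on Ni-NTA, then cleared of uncleaved fusion on glutathione resin. Varying concentrations were injected in 10 mM HEPES pH 7.5, 150 mM NaCl, 3 mM EDTA, 0.005% P20 at 20 µl/min, 25°C; contact 60 s, dissociation 120 s. Control-cell signal was subtracted. Kd came from equilibrium analysis of mean signals.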
(In general: In SPR one partner is held on a chip, and binding of the other changes the refractive index at the surface.)

The subject of the next test is REV1(1130–1218). As to the kind of experiment: Surface plasmon resonance, REV1. It counts as binding, human. Particulars: SPR; REV1 derivative lacking a portion essential for the interaction with Polκ; data not shown.
Test [2] has as its target PCNA (Homo sapiens, UniProt P12004). Briefly: Surface plasmon resonance, PCNA binding to immobilized peptides. The following applies: SPR; data not shown. The method in brief: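 PCNA binding by SPR against synthetic peptides that carry an added N-terminal Cys, coupled through the sulfhydryl to CM5 carboxylated dextran sensor chips by thiol activation chemistry. The peptide–protein signal minus the control-cell signal was analysed and scored + or −.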

The target of test [3] is T4, PCNA (UniProt P12004 1-261). Briefly: SPR.
Test [4] concerns the target T4, PCNA. As to the kind of experiment: SPR. This is another data set of the same source.
The test “GST-REV1(826–1251)” deals with B4. As to the kind of experiment: pull-down.
The next test addresses T2, His-Polκ(1–615). As to the kind of experiment: pull-down.
Test [5] deals with T3, His-REV1(1130–1251). As to the kind of experiment: SPR.

Read-outs that look alike come from different tables or passages of the source.

T4 sequence (P12004 whole entry): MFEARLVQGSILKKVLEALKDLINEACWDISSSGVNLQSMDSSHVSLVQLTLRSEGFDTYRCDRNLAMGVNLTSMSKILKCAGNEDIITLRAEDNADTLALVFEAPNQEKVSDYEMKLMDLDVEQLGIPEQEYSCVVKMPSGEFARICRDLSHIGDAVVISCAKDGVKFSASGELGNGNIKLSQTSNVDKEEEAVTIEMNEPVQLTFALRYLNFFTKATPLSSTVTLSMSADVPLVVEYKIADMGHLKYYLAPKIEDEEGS
Chain of PCNA (Homo sapiens, UniProt P12004) (P12004 whole entry, species assumed): as the sequence (P12004 whole entry) above

Consider CEMSHKKSAADKKRSER [κ560-575AA], for which the “Binding of His-REV1(1130–1251) / REV1-CTD to immobilized peptide (in words)” value at His-REV1(1130–1251) [1] is listed as “but not to κ560-575AA”. Besides, the “Interaction of REV1(1130–1218) with immobilized peptide (in words)” value in the test on REV1(1130–1218) was “failed to interact”.

With CKRPRPEGMQTLESAAKPLTH [η694-713AA], on PCNA [2], the “PCNA binding to immobilized peptide (in words)” value is listed as “failed to bind”.

As for CPLEMSHKKSFFDKK [κ558-571FF], the “Binding of His-REV1(1130–1251) / REV1-CTD to immobilized peptide (in words)” value on His-REV1(1130–1251) [1] is recorded as “failure of κ558-571FF to bind REV1-CTD”. B1: the results for the Kd with PCNA [3] and with PCNA [4] were around 0.4 µM and around 0.3 µM, respectively.

In the case of B2, in the test with GST-REV1(826–1251), the binding result is reported as “binds”. As for B3, the binding result in the test with GST-REV1(826–1251) was “binds”. Take B4: the binding result in the test with His-Polκ(1–615) is reported as “binds”. Take B5: the Kd (as a rule, a measure of binding affinity in units of concentration) with His-REV1(1130–1251) [5] was 7.6 µM. This lies in the single-digit micromolar range.

As for B6, the Kd with His-REV1(1130–1251) [5] was 13 µM. Still for that read-out and setting: then B7, with 69 µM.
